Paper PMC9394215 (Journal for Immunotherapy of Cancer, 2022)

Assays:
NTPDase2 = molecular target: T1, NTPDase2 (Homo sapiens, UniProt Q9Y5L3); assay: Malachite green assay, NTPDase2 in COS-7 cell membranes; format: biochemical
T1 sequence (Q9Y5L3 1-495): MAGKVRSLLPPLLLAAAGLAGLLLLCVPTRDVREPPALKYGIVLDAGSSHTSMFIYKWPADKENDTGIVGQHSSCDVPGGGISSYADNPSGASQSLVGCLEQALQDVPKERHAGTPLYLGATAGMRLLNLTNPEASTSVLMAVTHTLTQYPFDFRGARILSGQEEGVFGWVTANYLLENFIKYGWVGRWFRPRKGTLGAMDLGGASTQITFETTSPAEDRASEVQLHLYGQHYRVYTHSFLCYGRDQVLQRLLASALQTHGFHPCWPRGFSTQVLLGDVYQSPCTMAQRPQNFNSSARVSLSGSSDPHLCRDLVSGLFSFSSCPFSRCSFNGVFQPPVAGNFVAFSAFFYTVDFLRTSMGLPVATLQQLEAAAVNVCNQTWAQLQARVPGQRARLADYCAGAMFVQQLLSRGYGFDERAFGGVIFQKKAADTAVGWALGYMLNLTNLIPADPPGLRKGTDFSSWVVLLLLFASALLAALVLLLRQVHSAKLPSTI
Outline: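 Human NTPDase2, -3 or -8 was expressed in COS-7 membranes (ca. 100 ng protein, adjusted for 10–20% substrate conversion). Enzyme was preincubated 5 min at 37°C with test compound (50 µM single point, or 0.1–300 µM for curves). It was then incubated 15 min at 37°C with 100 µM ATP in HEPES/CaCl2/MgCl2, pH 7.4, ≤2% DMSO. Malachite green absorbance at 600 nm was corrected by a denatured-enzyme blank; n=3.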

Soluble CD73 = molecular target: T2, Soluble CD73 (Homo sapiens, UniProt P21589); assay: CD73 assay with [2,8-3H]AMP; format: biochemical
T2 sequence (P21589 27-549 limits assumed): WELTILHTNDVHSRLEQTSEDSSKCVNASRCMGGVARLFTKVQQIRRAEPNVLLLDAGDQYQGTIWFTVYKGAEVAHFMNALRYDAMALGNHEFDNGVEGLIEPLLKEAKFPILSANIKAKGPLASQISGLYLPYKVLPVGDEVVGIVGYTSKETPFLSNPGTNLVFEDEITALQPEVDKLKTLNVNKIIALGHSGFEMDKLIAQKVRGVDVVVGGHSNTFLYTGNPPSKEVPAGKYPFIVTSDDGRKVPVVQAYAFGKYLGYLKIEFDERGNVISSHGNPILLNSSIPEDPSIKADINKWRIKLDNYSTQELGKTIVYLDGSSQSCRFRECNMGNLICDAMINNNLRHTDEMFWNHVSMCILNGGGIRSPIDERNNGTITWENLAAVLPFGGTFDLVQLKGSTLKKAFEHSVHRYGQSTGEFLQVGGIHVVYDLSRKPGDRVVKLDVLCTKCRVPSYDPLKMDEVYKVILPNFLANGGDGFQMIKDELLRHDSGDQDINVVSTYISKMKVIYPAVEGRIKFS
Outline: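 A dilution series of test compound was incubated with soluble human CD73 (0.09 µg/mL) and 5.0 µM [2,8-3H]AMP in 25 mM Tris, 140 mM NaCl, 25 mM NaH2PO4, pH 7.4. Incubation ran 25 min at 37°C with shaking. Cold LaCl3/sodium acetate buffer (pH 4.0) precipitated phosphate and unconverted AMP over 30 min on ice. Samples were filtered through GF/B filters and the filtrate collected.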

NPP4 = molecular target: T3, NPP4 (Homo sapiens, UniProt Q9Y6X5); assay: NPP4 assay; format: biochemical
T3 sequence (Q9Y6X5 16-407 limits assumed): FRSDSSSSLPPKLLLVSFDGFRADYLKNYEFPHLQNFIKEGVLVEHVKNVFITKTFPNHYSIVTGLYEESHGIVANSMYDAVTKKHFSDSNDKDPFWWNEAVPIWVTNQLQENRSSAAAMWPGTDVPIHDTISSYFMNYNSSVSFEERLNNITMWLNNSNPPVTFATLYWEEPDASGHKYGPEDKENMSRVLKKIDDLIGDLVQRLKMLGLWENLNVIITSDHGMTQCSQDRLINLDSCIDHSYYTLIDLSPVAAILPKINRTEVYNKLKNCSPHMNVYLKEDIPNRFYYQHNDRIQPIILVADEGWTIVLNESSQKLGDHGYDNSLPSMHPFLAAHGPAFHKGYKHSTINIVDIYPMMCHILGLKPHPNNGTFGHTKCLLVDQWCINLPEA
Outline: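 Purified soluble NPP4 (1200 ng, Sf9-expressed) was incubated with 50 µM test compound, 2% DMSO and 300 µM diadenosine tetraphosphate. Buffer: 10 mM HEPES, 2 mM CaCl2, 1 mM MgCl2, pH 8.0; 90 min at 37°C with shaking. The reaction was heat-stopped (90°C, 5 min) and chilled on ice. Product ATP was quantified by capillary electrophoresis.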

NPP5 = molecular target: T4, NPP5 (Homo sapiens, UniProt Q9UJA9); assay: NPP5 assay; format: biochemical
T4 sequence (Q9UJA9 25-431 limits assumed): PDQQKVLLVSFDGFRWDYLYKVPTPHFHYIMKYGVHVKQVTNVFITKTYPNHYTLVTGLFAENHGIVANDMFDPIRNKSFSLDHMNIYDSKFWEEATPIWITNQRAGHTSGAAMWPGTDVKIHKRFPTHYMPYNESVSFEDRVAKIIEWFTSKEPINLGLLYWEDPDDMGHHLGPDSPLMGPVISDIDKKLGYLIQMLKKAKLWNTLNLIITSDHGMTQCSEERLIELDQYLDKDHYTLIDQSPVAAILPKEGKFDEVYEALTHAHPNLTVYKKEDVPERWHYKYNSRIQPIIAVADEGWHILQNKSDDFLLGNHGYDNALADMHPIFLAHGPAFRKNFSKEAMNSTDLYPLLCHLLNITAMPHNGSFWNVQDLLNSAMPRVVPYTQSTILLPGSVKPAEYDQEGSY
Outline: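 Either CD38 (5 ng) or NPP5 (250 ng) was mixed with 50 µM test compound and 100 µM NAD+ as substrate. For CD38 the reaction buffer was 10 mM HEPES, pH 7.4.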

[1] = system: melanoma (Ma-Mel-65) cell membrane preparations; assay: Malachite green assay, ATP hydrolysis by melanoma cell membrane preparations; format: biochemical, human; conditions: increasing concentrations of ceritinib, 50 µM ATP
Outline: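 Crude membranes came from ~90% confluent MDA-MB-231 or Ma-Mel-65 cells. Cells were homogenised in Tris/EDTA/saccharose/PMSF buffer, pH 7.4, and centrifuged at 1000 g, then 48,000 g for 1 h at 4°C. Pellets were washed and stored at −80°C in 50 mM Tris-HCl, pH 7.4. ATP hydrolysis (50 µM ATP, HEPES/Ca/Mg pH 7.4) was run with increasing test compound concentrations for 15 min at 37°C. Phosphate was read by malachite green (600 nm); triplicates, n=3.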

melanoma (MaMel65) cells = assay: Extracellular eATP hydrolysis on live melanoma cells; format: cell-based, human; conditions: 1, 10, 100 µM, significant at 10 µM, 20 µM eATP
[2] = read-out: % inhibition at 50 µM

- IC50 (NTPDase2): > 50 µM
- inhibition at 50 µM (NTPDase2; [2]): -8%
- IC50 (Soluble CD73): > 50 µM
- inhibition at 50 µM (Soluble CD73; [2]): 33%
- IC50 (NPP4): > 50 µM
- inhibition at 50 µM (NPP4; [2]): 15%
- IC50 (NPP5): > 50 µM
- inhibition at 50 µM (NPP5; [2]): 1%
Compound: Cc1cc(Nc2ncc(Cl)c(Nc3ccccc3S(=O)(=O)C(C)C)n2)c(OC(C)C)cc1C1CCNCC1 [ceritinib, Ceritinib]
- ATPase activity of cancer cell membranes [1]: decreased significantly
- inhibition of hydrolysis of eATP added to live cells (melanoma (MaMel65) cells): concentration-dependent inhibition
